Reference: ChEMBL document CHEMBL1146760, “3,4-Dihydronaphthalen-1(2H)-ones: novel ligands for the benzodiazepine site of alpha5-containing GABAA receptors” (Bioorg Med Chem Lett, 2004)

Legend:
[1] = target: T1, GABA-A receptor; alpha-5/beta-3/gamma-2 (Homo sapiens) (UniProt P18507+P28472+P31644); assay: Percentage modulation of submaximal (EC20) response to GABA-A receptor alpha-5-beta-3-gamma-2 subunits expressed in Xenopus laevis oocytes; assay type: functional, cell-based; conditions: Oocyte
[2] = target: T1, GABA-A receptor; alpha-5/beta-3/gamma-2 (Homo sapiens); assay: Percentage modulation of submaximal (EC20) response to GABA-A receptor alpha-5-beta-3-gamma-2 subunits expressed in mouse fibroblast L(tk-) cells; assay type: functional, cell-based
Procedure, shortened: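 Whole-cell patch clamp of mouse fibroblast L(tk⁻) cells stably expressing human α5β3γ2. Percentage maximum modulation of current relative to a submaximal (EC20) GABA response, taken from fitted concentration–response curves. Mean ± SEM of at least three individual curves.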

[3] = target: T2, GABA-A receptor; alpha-5/beta-3/gamma-2 (Homo sapiens, UniProt P18507+P28472+P31644); assay: Inhibition of [3H]-Ro- 15-1788 binding to human GABA-A receptor alpha-5-beta-3-gamma-2 subunits; assay type: protein-complex assay
T2 sequence (P18507 whole entry): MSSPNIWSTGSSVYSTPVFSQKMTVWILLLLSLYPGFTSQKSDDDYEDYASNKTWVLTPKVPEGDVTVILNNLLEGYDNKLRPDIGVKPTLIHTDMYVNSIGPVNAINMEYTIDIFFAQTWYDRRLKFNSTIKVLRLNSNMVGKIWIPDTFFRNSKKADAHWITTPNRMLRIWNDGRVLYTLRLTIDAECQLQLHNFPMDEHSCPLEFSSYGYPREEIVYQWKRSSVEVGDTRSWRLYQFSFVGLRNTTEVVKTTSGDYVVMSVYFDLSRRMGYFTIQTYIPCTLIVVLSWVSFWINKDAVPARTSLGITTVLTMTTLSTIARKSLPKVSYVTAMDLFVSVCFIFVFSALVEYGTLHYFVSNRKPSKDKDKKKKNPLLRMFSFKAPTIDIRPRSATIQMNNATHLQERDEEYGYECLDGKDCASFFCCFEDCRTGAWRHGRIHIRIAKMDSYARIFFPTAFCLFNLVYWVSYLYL
T2 sequence (P28472 whole entry): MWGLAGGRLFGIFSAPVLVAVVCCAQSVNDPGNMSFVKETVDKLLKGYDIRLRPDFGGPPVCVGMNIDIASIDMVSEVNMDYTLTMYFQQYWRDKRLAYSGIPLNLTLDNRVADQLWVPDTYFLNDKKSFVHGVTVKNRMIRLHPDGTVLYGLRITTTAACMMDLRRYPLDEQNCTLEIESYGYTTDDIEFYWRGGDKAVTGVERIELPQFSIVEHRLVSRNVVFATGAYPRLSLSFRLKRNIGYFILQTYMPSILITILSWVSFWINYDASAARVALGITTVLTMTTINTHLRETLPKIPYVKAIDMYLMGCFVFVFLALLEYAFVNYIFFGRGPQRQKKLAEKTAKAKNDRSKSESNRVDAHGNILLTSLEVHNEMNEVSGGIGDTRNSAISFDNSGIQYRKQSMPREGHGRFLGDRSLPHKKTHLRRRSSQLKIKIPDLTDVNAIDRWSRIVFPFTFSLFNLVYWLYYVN
T2 sequence (P31644 whole entry): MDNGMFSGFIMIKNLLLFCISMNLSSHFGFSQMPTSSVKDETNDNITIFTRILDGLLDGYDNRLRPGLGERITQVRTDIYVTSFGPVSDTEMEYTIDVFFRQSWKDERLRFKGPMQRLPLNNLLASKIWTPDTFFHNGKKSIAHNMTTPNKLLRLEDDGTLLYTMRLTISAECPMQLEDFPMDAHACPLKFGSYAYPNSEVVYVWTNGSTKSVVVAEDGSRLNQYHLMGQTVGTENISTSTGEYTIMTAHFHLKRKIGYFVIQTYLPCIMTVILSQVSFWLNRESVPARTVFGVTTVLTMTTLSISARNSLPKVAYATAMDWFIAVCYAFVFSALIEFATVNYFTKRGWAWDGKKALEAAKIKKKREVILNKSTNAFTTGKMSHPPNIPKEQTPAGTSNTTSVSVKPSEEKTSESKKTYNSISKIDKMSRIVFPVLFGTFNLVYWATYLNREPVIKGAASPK
Procedure, shortened: (§1)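 Displacement of [3H]Ro 15-1788 from recombinant human GABAA receptor subtypes; Ki reported as mean ± SEM of at least three independent determinations, or mean of two determinations with both individual values shown.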

[4] = target: T3, GABA-A receptor; alpha-3/beta-3/gamma-2 (Homo sapiens, UniProt P18507+P28472+P34903); assay: Inhibition of [3H]-Ro- 15-1788 binding to recombinant human gamma-aminobutyric-acid A receptor alpha-3-beta-3-gamma-2; assay type: protein-complex assay; procedure, shortened: as §1
T3 sequence (P18507 whole entry): T2 sequence (P18507 whole entry)
T3 sequence (P28472 whole entry): T2 sequence (P28472 whole entry)
T3 sequence (P34903 whole entry): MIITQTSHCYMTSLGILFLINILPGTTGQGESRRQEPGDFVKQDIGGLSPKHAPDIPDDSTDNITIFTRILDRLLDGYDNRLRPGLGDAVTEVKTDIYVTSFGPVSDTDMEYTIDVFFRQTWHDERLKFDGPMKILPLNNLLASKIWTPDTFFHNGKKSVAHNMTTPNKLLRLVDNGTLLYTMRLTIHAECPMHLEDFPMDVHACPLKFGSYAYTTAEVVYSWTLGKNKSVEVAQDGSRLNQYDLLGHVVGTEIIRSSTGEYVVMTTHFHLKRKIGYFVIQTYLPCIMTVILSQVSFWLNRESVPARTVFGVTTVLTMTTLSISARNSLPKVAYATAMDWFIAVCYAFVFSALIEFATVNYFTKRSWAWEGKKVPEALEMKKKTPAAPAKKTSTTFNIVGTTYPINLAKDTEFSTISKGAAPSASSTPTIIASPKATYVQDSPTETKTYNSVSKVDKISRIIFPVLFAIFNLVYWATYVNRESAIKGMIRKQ

[5] = target: T4, GABA-A receptor; alpha-2/beta-3/gamma-2 (Homo sapiens, UniProt P18507+P28472+P47869); assay: Inhibition of [3H]-Ro- 15-1788 binding to recombinant human gamma-aminobutyric-acid A receptor alpha-2-beta-3-gamma-2; assay type: protein-complex assay; procedure, shortened: as §1
T4 sequence (P18507 whole entry): T2 sequence (P18507 whole entry)
T4 sequence (P28472 whole entry): T2 sequence (P28472 whole entry)
T4 sequence (P47869 whole entry): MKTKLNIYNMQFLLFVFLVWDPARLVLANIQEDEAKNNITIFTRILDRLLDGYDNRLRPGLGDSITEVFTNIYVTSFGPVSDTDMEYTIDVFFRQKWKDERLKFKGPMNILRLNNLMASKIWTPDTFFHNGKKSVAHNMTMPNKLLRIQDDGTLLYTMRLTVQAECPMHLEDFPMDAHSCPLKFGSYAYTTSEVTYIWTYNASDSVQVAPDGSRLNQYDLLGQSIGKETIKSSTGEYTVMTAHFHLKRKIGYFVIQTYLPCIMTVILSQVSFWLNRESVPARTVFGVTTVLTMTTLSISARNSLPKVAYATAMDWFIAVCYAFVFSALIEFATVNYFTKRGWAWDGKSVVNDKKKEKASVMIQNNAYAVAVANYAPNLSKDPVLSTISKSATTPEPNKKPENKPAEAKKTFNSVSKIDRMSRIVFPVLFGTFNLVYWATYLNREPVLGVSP

[6] = target: T5, Gamma-aminobutyric acid receptor subunit alpha-5 (Homo sapiens) (UniProt P31644); assay: Selectivity for GABA-A receptor alpha-5 subunit over alpha1,2,3 (range 14-35)
T5 sequence (whole entry): T2 sequence (P31644 whole entry)

[7] = target: T6, GABA-A receptor; alpha-1/beta-3/gamma-2 (Homo sapiens, UniProt P14867+P18507+P28472); assay: Inhibition of [3H]-Ro- 15-1788 binding to recombinant human gamma-aminobutyric-acid A receptor alpha-1-beta-3-gamma-2; assay type: protein-complex assay; procedure, shortened: as §1
T6 sequence (P14867 whole entry): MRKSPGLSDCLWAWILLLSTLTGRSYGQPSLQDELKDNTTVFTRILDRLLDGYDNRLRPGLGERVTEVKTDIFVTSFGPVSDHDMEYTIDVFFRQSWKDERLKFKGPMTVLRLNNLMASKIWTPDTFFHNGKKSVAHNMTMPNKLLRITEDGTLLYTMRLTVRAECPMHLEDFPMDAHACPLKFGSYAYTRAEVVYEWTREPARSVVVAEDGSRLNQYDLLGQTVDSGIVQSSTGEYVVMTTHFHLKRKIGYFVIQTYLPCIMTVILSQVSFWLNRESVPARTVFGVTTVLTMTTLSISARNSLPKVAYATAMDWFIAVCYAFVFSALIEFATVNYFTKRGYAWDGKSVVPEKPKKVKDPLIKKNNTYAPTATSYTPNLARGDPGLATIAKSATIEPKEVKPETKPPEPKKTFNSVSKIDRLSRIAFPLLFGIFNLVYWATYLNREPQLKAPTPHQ
T6 sequence (P18507 whole entry): T2 sequence (P18507 whole entry)
T6 sequence (P28472 whole entry): T2 sequence (P28472 whole entry)

[8] = target: T5, Gamma-aminobutyric acid receptor subunit alpha-5 (Homo sapiens); assay: Selectivity for GABA-A receptor alpha-5 subunit over alpha1,2,3 (range 7-13)
[9] = target: T5, Gamma-aminobutyric acid receptor subunit alpha-5 (Homo sapiens); assay: Selectivity for GABA-A receptor alpha-5 subunit over alpha1,2,3 (range 5-11)
[10] = target: T5, Gamma-aminobutyric acid receptor subunit alpha-5 (Homo sapiens); assay: Selectivity for GABA-A receptor alpha-5 subunit over alpha1,2,3 (range 10-13)
[11] = target: T5, Gamma-aminobutyric acid receptor subunit alpha-5 (Homo sapiens); assay: Selectivity for GABA-A receptor alpha-5 subunit over alpha1,2,3
[12] = target: T5, Gamma-aminobutyric acid receptor subunit alpha-5 (Homo sapiens); assay: Selectivity for GABA-A receptor alpha-5 subunit over alpha1,2,3 (range 6-8)
[13] = target: T5, Gamma-aminobutyric acid receptor subunit alpha-5 (Homo sapiens); assay: Selectivity for GABA-A receptor alpha5 subunit over alpha1,2,3 (range 5-9)
[14] = target: T5, Gamma-aminobutyric acid receptor subunit alpha-5 (Homo sapiens); assay: Selectivity for GABA-A receptor alpha-5 subunit over alpha1,2,3 (range 5-15)
[15] = target: T5, Gamma-aminobutyric acid receptor subunit alpha-5 (Homo sapiens); assay: Selectivity for GABA-A receptor alpha-5 subunit over alpha1,2,3 (range 3-12)
[16] = target: T5, Gamma-aminobutyric acid receptor subunit alpha-5 (Homo sapiens); assay: Selectivity for GABA-A receptor alpha-5 subunit over alpha1,2,3 (range 6-14)
[17] = target: T5, Gamma-aminobutyric acid receptor subunit alpha-5 (Homo sapiens); assay: Selectivity for GABA-A receptor alpha-5 subunit over alpha1,2,3 (range 16-38)

SMILES	Efficacy [1] [%]	Efficacy [2] [%]	Ki [3] [µM]	Ki [4] [µM]	Ki [5] [µM]	Ki [7] [µM]	also measured
CCc1c(C(=O)OC)ncc2[nH]c3cc(OC)c(OC)cc3c12	-34	-57					
CC1CC(=O)c2c(SCc3cn[nH]n3)ccc(-c3nccs3)c2C1 (stereo not given)		6	0.0026	0.036	0.057	0.092	Selectivity [6]: 35
CCSc1ccc(-c2ccccn2)c2c1C(=O)CC(C)C2 (stereo not given)	2		0.0019	0.015	0.013	0.025	Selectivity [8]: 13
CC1CC(=O)c2c(Sc3cccs3)ccc(-c3ccccn3)c2C1 (stereo not given)	50		0.0005	0.0045	0.0054	0.0023	Selectivity [9]: 11
COc1nc(CSc2ccc(-c3nccs3)c3c2C(=O)CC(C)C3)ns1 (stereo not given)		57	0.0032	0.035	0.034	0.04	Selectivity [10]: 13
CCSc1ccc(-c2cccc[n+]2[O-])c2c1C(=O)CC(C)C2 (stereo not given)		80	0.025	0.286	0.271	> 0.3	Selectivity [11]: > 11
CSc1ccc(-c2ccccn2)c2c1C(=O)CC(C)C2 (stereo not given)	-5		0.0075	0.042	0.063	0.063	Selectivity [12]: 8
CNC1=Nc2ccc(Cl)cc2C(c2ccccc2)=[N+]([O-])C1	134	99					
CCSc1ccc(-c2cnccn2)c2c1C(=O)CC(C)C2 (stereo not given)	2		0.0021	0.013	0.019	0.011	Selectivity [13]: 9
CCSc1ccc(-c2ccccn2)c2c1C(=O)CCC2			0.103	> 0.3	> 0.3	> 0.3	Selectivity [11]: > 3
CCSc1ccc(-c2nccs2)c2c1C(=O)CC(C)C2 (stereo not given)	-8		0.001	0.012	0.015	0.0054	Selectivity [14]: 15
CSc1ccc(-c2ccccn2)c2c1C(=O)CC(C)(C)C2		-32	0.019	0.059	0.06	0.229	Selectivity [15]: 12
CCSc1ccc(-c2ncco2)c2c1C(=O)CC(C)C2 (stereo not given)	5		0.0026	0.016	0.038	0.037	Selectivity [16]: 14
CC1CC(=O)c2c(SCc3ncn(C)n3)ccc(-c3nccs3)c2C1 (stereo not given)		29	0.001	0.016	0.02	0.038	Selectivity [17]: 38
